Source: PubChem (several laboratories)
In the library only some 12% were active in any assay of this set; here they are far more common.
ABCG2 block – blocks JC-1 efflux by human ABCG2 transporter | IgMXP3 cells, flow cytometry | 190,000 compounds, 0.1% hits | inhibition, % at 6.6 µM;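 active = inhibition above 80%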
Target sequence (Q9UNQ0 whole entry, looked up): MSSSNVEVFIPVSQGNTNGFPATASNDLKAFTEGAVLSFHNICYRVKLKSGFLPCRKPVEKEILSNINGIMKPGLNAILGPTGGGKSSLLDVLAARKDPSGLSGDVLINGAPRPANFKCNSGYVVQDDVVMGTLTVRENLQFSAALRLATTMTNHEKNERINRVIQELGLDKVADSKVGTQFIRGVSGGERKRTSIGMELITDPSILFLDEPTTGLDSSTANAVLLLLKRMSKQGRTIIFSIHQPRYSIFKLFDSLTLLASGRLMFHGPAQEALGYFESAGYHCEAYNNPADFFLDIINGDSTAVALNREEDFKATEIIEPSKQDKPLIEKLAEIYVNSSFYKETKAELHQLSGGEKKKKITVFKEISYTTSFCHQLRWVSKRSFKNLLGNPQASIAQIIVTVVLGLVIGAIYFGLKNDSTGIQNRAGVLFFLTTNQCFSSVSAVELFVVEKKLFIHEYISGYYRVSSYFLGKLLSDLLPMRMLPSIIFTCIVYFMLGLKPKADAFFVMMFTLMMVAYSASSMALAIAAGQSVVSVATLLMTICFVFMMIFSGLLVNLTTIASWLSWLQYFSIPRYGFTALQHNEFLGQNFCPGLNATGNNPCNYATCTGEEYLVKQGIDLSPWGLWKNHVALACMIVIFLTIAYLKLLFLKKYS
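Test system: IgMXP3 (ABCG2) plus far-red-tagged CCRF-Adr (ABCB1) cells. Reagent: JC-1 dye as substrate. Timing: 10 min exposure at 25 °C with rotation, no wash. Measured by: flow cytometric JC-1 green MFI at 530 nm. Read-out: percent efflux inhibition, scaled nicardipine 100% to DMSO 0%. Control set: nicardipine and DMSO wells.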
RAM network inh – inhibitors of the yeast RAM network. S. cerevisiae dse1pr::URA3 reporter, 5-FOA growth OD615, 2 d; analog-sensitive cbk1-as2 kinase mutant strain. inhibition, % at 50 µM. 190,000 compounds, 1.8% hits;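 active = inhibition above a set limit, 3 SD over mean compound inhibition, cut at about 8.4% in these data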;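 note: inhibition rescues growth on 5-FOA so higher OD means more RAM inhibition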
ABCB1 block – human ABCB1 inhibition, ABCG2 as counter-screen | 190,000 compounds, 0.067% hits | inhibition, % at 6.6 µM | CCRF-Adr cells, JC-1 efflux, flow cytometry; in the data active = inhibition above about 40%;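 note: higher value means more JC-1 retained so stronger ABCB1 efflux block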
L major viab – reduces viability of Leishmania major promastigotes | resazurin fluorescence viability | inhibition, % at 10 µM | 200,000 compounds, 9% hits; in the data active = inhibition above about 50%;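 note: promastigotes grown with compound for 44 hours at 28 °C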
WT yeast gro inh – growth inhibition of WT yeast, mitochondrial fusion screen. mitochondrial fusion phenotypic screen, WT strain. inhibition, % at 10 µM. 190,000 compounds, 2.1% hits; in the data active = inhibition above about 58%; tested in S. cerevisiae
L major 1uM – inhibitors of Leishmania major promastigote growth, repeat at 1 uM; shares compounds with L major viab; L. major promastigote growth, resazurin fluorescence, 48 h; inhibition, % at 1 µM; 1,100 compounds, 13% hits; AID 1258;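 active = inhibition above about 50% in both repeat tests, limit read from the data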
ABCB1 single pt – inhibits human ABCB1 efflux, confirmed at single point; 270 compounds, 7% hits; CCRF-Adr cells, JC-1 efflux, flow cytometry; inhibition, % at 6.6 µM; shares compounds with ABCG2 block;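 active = inhibition of pump activity above 50%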
ABCG2 confirm – confirmation of human ABCG2 transporter inhibitors, ABCB1 counter-screen | shares compounds with ABCG2 block | inhibition, % at 6.6 µM | AID 1453 | IgMXP3 cells, JC-1 efflux, flow cytometry | 270 compounds, 6% hits;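 active = inhibition above 50%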
IgMXP3 fluor – compound fluoresces at 488/530 nm in IgMXP3 cells; fluorescence at 6.6 µM; shares compounds with ABCG2 block; 270 compounds, 30% hits; AID 1480; compound autofluorescence 488/530 nm, flow; stronger effect = higher value;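 active = fluorescence in ABCG2-expressing cells above the plate's control-well mean plus 3 SD, cut at about 15 in these data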
CCRF-Adr fluor – CCRF-Adr autofluorescence flag for ABCB1 confirmation; shares compounds with ABCG2 block; CCRF-Adr cells, compound autofluorescence 488/530 nm, flow cytometry; stronger effect = higher value; fluorescence at 6.6 µM; 270 compounds, 30% hits;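 active = fluorescence beyond the plate control mean plus 3 SD, with a fluorescence-to-maximum score over 2, cut at about 25 in these data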
Numbers stand for hits; n = inactive; x = not tested or not shown; + = active, no number.

SMILES | ABCG2 block | RAM network inh | ABCB1 block | L major viab | WT yeast gro inh | L major 1uM | others
CCOc1ccc(C(=O)NCCCN2CCOCC2)cc1OCC | n | n | n | n | n | x
O=C(CCCCCn1c(=S)[nH]c2ccc(Br)cc2c1=O)NCC1CCCO1 (stereo not drawn) | 81.1 | n | n | n | n | x | ABCB1 single pt=n;ABCG2 confirm=n;IgMXP3 fluor=15.1;CCRF-Adr fluor=71.6
CCn1c2ccccc2c2cc(/C(C)=N/O)ccc21 | n | n | n | 69 | n | n
O=C(c1ccco1)N1CCN(c2nc(C(F)(F)F)nc3c2nnn3Cc2ccccc2)CC1 | n | n | n | n | n | x | ABCB1 single pt=n;ABCG2 confirm=n;IgMXP3 fluor=72.9;CCRF-Adr fluor=37
CC(C)c1ccc(S(=O)(=O)c2ccc(NN)cc2)cc1 | n | n | n | 97 | 69 | n
Cc1ccc(-c2[nH]nc(N)c2N=Nc2ccccc2C)cc1 | n | n | n | 100 | n | n
COc1ccc(CNCCC(c2ccc(OC(C)C)cc2)C(C)C)cc1OC (stereo not drawn) | n | n | n | 98 | n | n
Cc1cc(C(=O)CCl)c(C)n1Cc1ccco1 | n | n | n | 100 | n | 93
CC1=NN(c2ccccc2)C(=O)/C1=C\C=C1/N(C)c2ccccc2C1(C)C | n | n | n | n | n | x
Cc1cc(C)c(NS(=O)(=O)c2ccc3c(c2)NC(=O)CC(=O)N3)c(C)c1 | n | n | n | n | n | x
COc1ccc(OC)c(S(=O)(=O)Nc2c(C)cccc2C)c1 | n | n | n | n | n | x
O=c1[nH]cc([N+](=O)[O-])cc1Br | n | n | n | 61 | n | n
CSc1nc(=O)n2cc(C)ccc2n1 | n | n | n | n | n | x
O=S(=O)(c1ccc(Br)cc1)N1CCN(c2cc(-c3ccccc3)nc3ncnn23)CC1 | n | n | 60 | n | n | x | ABCB1 single pt=n;ABCG2 confirm=n;IgMXP3 fluor=n;CCRF-Adr fluor=n
CCOC1(OCC)C(c2ccc(Cl)cc2)C(C#N)(C#N)C1(OCC)OCC (stereo not drawn) | n | n | n | 100 | 65 | n
CCOC(=O)c1cn2nc(-c3ccc(OC)cc3)cc2nc1C1CCN(C(=O)OC(C)(C)C)CC1 | n | n | 51.1 | n | n | x | ABCB1 single pt=n;ABCG2 confirm=n;IgMXP3 fluor=n;CCRF-Adr fluor=n
Cc1c(OC(=O)CNC(=O)OC(C)(C)C)ccc2c3c(c(=O)oc12)CCC3 | n | n | n | n | n | x
CCOC(=O)C1CCCN(c2ccc(NC(=O)c3snc4c(=O)[nH]cnc34)cc2)C1 (stereo not drawn) | n | n | n | 76 | n | n
CCNC(=O)/C(=C\C=C\c1ccccc1)NC(=O)c1ccc(Br)o1 | n | n | n | n | n | x
CCCSc1nnc(Sc2nnnn2-c2ccccc2)s1 | n | n | n | 88 | n | n
O=C(O)COn1c(-c2ccc(Cl)cc2)nc2ccc(Cl)cc21 | n | n | n | n | n | x
CCOC(=O)c1c(-c2ccccc2)csc1NC(=O)/C(C#N)=C/c1ccc(O)c(OC)c1 | 123.3 | n | 65.8 | n | n | x | ABCB1 single pt=n;ABCG2 confirm=n;IgMXP3 fluor=284;CCRF-Adr fluor=264
CCc1ccc2oc(-c3ccc(OC)cc3)cc(=Nc3c(C)n(C)n(-c4ccccc4)c3=O)c2c1 | 97 | n | 44 | 90 | n | n | ABCB1 single pt=n;ABCG2 confirm=n;IgMXP3 fluor=n;CCRF-Adr fluor=n
CCOC(=O)CSc1nnc(SCCN2C(=O)c3ccccc3C2=O)s1 | n | n | n | n | n | x
O=C(Cc1ccccc1)Nc1cc(C(=O)c2ccccc2)ccc1N1CCOCC1 | n | n | n | 97 | n | n
SMILES | ABCG2 block | RAM network inh | ABCB1 block | L major viab | WT yeast gro inh | L major 1uM | others
CSc1nnc(-c2cc[n+](C)cc2)n1CCO | n | n | x | n | n | x
CCOC(=O)CSc1nc(N)c(C#N)c(-c2cccs2)c1C#N | n | n | n | n | n | x
CC1=NN(c2ccccc2)C(=O)/C1=C\C=C1\N(C)c2ccccc2C1(C)C | n | n | n | n | n | x
CCC(C)(C)NC(=O)C(c1ccc(F)cc1)N(Cc1ccccc1)C(=O)c1cnccn1 (stereo not drawn) | n | n | n | n | n | x
Cc1ccc(C23CC4CC(CC(CN)(C4)C2)C3)cc1 | n | n | n | 100 | n | n
Cc1occc1-c1nnc(SCC(=O)N2CCCCC2)o1 | n | n | n | n | n | x
COc1ccc(-n2c(C)cc(/C=C3/SC(=S)N(C)C3=O)c2C)cc1 | n | n | n | n | n | x
Cc1ccccc1NC(=O)COc1ccc(Br)cc1CNCCCO | n | n | n | n | n | x
CCOC(=O)c1c(C)n(C)c2ccc(OCC(O)Cn3c(C)nc4ccccc43)cc12 (stereo not drawn) | n | n | n | n | n | x
O=C1NC(=O)/C(=C\c2ccc(OCc3cccc([N+](=O)[O-])c3)cc2)N1 | n | n | n | n | n | x
OCCSc1nc(-c2ccccc2)nc2c1CCC2 | n | n | n | 52 | n | n
Cc1ccc(Sc2ccc(N)cc2C#N)cc1 | x | x | x | n | x | x
CN(C)CCOc1ccccc1Cc1ccccc1 | n | n | n | 100 | n | 89
CCN1C(=O)C(CC(=O)Nc2ccc(Br)cc2)N(CCCc2ccccc2)C1=S (stereo not drawn) | n | 11 | n | 92 | n | n
O=C(O)/C(=C\c1ccccc1Cl)c1ccc(S(=O)(=O)N2CCCCC2)s1 | n | n | n | n | n | x
CC(SC#N)C(=O)C12CC3CC(CC(C3)C1)C2 (stereo not drawn) | n | n | n | 63 | n | n
Cc1cc(C)c(OCCCON2C(=O)CCC2=O)c(Br)c1 | n | n | n | n | n | x
CCOC(=O)C(=Cc1cc(=O)c(OC)co1)C(=O)OCC | n | n | n | 100 | n | 101
CN(C)c1ccc(/C=C2\SC(=S)N(Nc3ncc(C(F)(F)F)cc3Cl)C2=O)cc1 | + | n | 187 | n | n | x | ABCB1 single pt=n;ABCG2 confirm=n;IgMXP3 fluor=228;CCRF-Adr fluor=391
CC(=O)Nc1ccccc1-c1nc2ccccc2nc1OCC(=O)c1ccc(Cl)cc1 | n | n | n | n | n | x
